Results published in ChEMBL document CHEMBL4414612, “Synthesis and Pharmacological Evaluation of 1-Phenyl-3-Thiophenylurea Derivatives as Cannabinoid Type-1 Receptor Allosteric Modulators” (J Med Chem, 2019).

Assays:
Cannabinoid receptor 2 [1] = target: T1, Cannabinoid receptor 2 (Homo sapiens, UniProt P34972); experiment: Agonist activity at human CB2 receptor expressed in CHO cells co-expressing Galpha16 assessed as increase in calcium mobilization at 10 uM measured at 1 sec interval for 90 secs by calcium-5 dye based FLIPR assay relative to CP55,940; assay type: functional, cell-based
T1 sequence (P34972 whole entry): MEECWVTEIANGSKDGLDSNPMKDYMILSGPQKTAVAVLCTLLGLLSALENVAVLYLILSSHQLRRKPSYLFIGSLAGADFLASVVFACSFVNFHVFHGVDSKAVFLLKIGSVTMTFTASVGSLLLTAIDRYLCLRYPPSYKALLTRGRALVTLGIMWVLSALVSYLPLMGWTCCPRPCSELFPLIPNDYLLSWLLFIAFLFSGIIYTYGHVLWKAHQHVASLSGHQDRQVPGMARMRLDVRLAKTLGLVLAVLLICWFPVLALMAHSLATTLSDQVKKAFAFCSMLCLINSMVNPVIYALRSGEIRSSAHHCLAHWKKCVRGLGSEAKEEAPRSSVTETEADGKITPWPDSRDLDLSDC

Cannabinoid receptor 2 [2] = target: T1, Cannabinoid receptor 2; experiment: (§1) Antagonist activity at human CB2 receptor expressed in CHO cells co-expressing Galpha16 assessed as inhibition of EC80 CP55,940-induced calcium mobilization preincubated for 15 mins followed by […] addition measured at 1 sec interval for 90 secs by calcium-5 dye based FLIPR assay; assay type: functional, cell-based
Method in brief: (§2)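 CB2 antagonist mode in stable human CB2-CHO-RD-HGA16 cells. Cells were dye-loaded, then pretreated with compound for 15 min at 37 °C. CP55,940 was added at its EC80 at the 10 s point, and calcium fluorescence was recorded every 1 s over 90 s.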

Cannabinoid receptor 1 [3] = target: T2, Cannabinoid receptor 1 (Homo sapiens, UniProt P21554); experiment: Inverse agonist activity at human CB1 receptor expressed in HEK293 cell membranes assessed as suppression of [35S]GTPgammaS binding at 10 uM incubated for 60 mins by scintillation counting method; details: hek293, 1 h
T2 sequence (P21554 whole entry): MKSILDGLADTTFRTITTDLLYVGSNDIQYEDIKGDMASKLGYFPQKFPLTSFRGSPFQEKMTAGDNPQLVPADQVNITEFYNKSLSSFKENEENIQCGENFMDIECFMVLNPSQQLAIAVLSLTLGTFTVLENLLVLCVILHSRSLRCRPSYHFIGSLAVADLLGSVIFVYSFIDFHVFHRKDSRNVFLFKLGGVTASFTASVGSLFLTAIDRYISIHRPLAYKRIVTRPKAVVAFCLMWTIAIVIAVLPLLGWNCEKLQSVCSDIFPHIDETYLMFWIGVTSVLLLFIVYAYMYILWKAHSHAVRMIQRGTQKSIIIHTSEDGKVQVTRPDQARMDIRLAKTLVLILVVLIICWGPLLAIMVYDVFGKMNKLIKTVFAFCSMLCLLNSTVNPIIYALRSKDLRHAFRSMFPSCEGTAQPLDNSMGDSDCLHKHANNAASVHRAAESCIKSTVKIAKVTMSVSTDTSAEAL
Method in brief: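 Inverse agonism on human CB1-HEK293 membranes: compounds were incubated 60 min with 0.1 nM [35S]GTPγS and 30 µM GDP, with no CP55,940 present. Buffer was Tris/MgCl2/EGTA pH 7.4 with 0.5% BSA, at 30 °C. Binding was read by filtration and scintillation counting and normalized to basal (vehicle = 0%).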

Cannabinoid receptor 2 [4] = target: T1, Cannabinoid receptor 2; experiment: as §1, with “mobilization at 10 uM” for “mobilization”, “assay relative to CP55,940” for “assay”; assay type: functional, cell-based; method in brief: as §2
Cannabinoid receptor 1 [5] = target: T3, Cannabinoid receptor 1 (Mus musculus, UniProt P47746); experiment: Allosteric modulator activity at CB1 receptor in mouse cerebellar membranes assessed as suppression of 1 uM CP55,940-induced [35S]GTPgammaS binding incubated for 60 mins by scintillation counting method; assay type: functional, cell membranes, Cerebellum, Membrane
T3 sequence (P47746 whole entry): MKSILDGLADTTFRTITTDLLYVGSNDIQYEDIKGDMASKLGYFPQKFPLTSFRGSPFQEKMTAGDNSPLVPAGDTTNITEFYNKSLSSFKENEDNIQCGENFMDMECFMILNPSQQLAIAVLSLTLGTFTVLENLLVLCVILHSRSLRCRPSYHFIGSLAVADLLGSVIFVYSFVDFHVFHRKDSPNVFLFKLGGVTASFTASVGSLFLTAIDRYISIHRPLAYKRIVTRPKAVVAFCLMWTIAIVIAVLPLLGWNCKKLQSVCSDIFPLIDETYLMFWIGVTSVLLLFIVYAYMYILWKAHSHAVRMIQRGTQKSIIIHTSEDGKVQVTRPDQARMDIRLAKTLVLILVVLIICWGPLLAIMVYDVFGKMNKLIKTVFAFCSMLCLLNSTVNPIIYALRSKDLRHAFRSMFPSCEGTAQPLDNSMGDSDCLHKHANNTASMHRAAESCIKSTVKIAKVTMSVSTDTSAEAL

Cannabinoid receptor 1 [6] = target: T2, Cannabinoid receptor 1; experiment: Allosteric modulator activity at human CB1 receptor expressed in CHO-RD-HGA16 cells co-expressing Galpha16 assessed as suppression of 100 nM CP55,940-induced calcium mobilization pre-incubated for 15 mins by Calcium 5 dye based FLIPR assay; assay type: functional, cell-based
Cannabinoid receptor 1 [7] = target: T2, Cannabinoid receptor 1; experiment: Allosteric modulator activity at human CB1 receptor expressed in HEK293 cell membranes assessed as suppression of 100 nM CP55,940-induced [35S]GTPgammaS binding incubated for 60 mins by scintillation counting method; assay type: functional
Cannabinoid receptor 1 [8] = target: T2, Cannabinoid receptor 1; experiment: Agonist activity at human CB1 receptor expressed in CHO-RD-HGA16 cells co-expressing Galpha16 assessed as suppression stimulation of calcium mobilization incubated for 45 mins by Calcium 5 dye based FLIPR assay relative to CP55,940; assay type: functional, cell-based
Method in brief: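 CHO-RD-HGA16 cells stably expressing human CB1 (with Galpha16), plated overnight and loaded with Calcium 5 dye for 45 min at 37 °C. […] Compound was added by the FLIPR Tetra at the 10 s point as a single concentration, and fluorescence (485/525 nm) was read every 1 s for 90 s. RFU were expressed as % of CP55,940 Emax.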

Cannabinoid receptor 1 [9] = target: T3, Cannabinoid receptor 1; experiment: Allosteric modulator activity at CB1 receptor in mouse cerebellar membranes assessed as suppression of 100 nM CP55,940-induced [35S]GTPgammaS binding incubated for 60 mins by scintillation counting method; assay type: functional, cell membranes, Cerebellum, Membrane
[10] = Half life in rat liver microsomes; assay type: ADME, Microsome
Method in brief: (§3)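 Rat liver microsomes (0.5 mg/mL protein) in 100 mM potassium phosphate pH 7.4 at 37 °C with 1 mM NADPH. Samples were taken at 0, 5, 15, 30 and 45 min, quenched with cold acetonitrile containing internal standards, and analysed by LC/MS/MS. Half-life and clearance were calculated; two independent experiments in duplicate.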

[11] = Kinetic solubility in phosphate buffer at 400 uM incubated for 2 hrs by LC-MS/MS analysis; assay type: physicochemical; details: read-out: Kinetic_solubility
Method in brief: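 A 20 mM DMSO stock was diluted into phosphate buffer to a targeted 400 µM and vortexed 2 h at room temperature. Three independent experiments in duplicate.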

[12] = Half life in rat liver microsomes in presence of NADPH by LC-MS/MS analysis; assay type: ADME, Microsome; details: liver microsomes; method in brief: as §3
[13] = Apparent permeability from apical to basolateral side in MDCK-MDR1 cells incubated up to 90 mins by LC-MS/MS analysis; assay type: ADME, cell-based, Canis lupus familiaris; details: dog
Method in brief: (§4)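 MDCK-MDR1 cells were grown 3 days on Transwell supports and preincubated 30 min at 37 °C in HBSS with 10 mM HEPES and 0.25% BSA, pH 7.4, with TEER checked. Test article (10 µM) was added to the apical (A-to-B) or basolateral (B-to-A) donor side at 37 °C with light agitation. Receiver samples were taken at 30, 60 and 90 min for LC-MS/MS. Papp = (dQ/dt)/(A·Ci·60).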

[14] = Clearance in rat liver microsomes in presence of NADPH incubated up to 45 mins by LC-MS/MS analysis; assay type: ADME, Microsome; details: liver microsomes, read-out: CLH; method in brief: as §3
[15] = Apparent permeability from basolateral to apical side in MDCK-MDR1 cells incubated up to 90 mins by LC-MS/MS analysis; assay type: ADME, cell-based, Canis lupus familiaris; details: dog; method in brief: as §4
Cannabinoid receptor 1 [16] = target: T3, Cannabinoid receptor 1; experiment: Allosteric antagonist activity at mouse CB1 receptor by GTPgammaS assay; assay type: functional
Method in brief: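 Cerebellar membranes from male ICR mice (6-8 weeks), preincubated 10 min with adenosine deaminase (3 units/ml) in Tris/MgCl2/EGTA buffer, pH 7.4. Membranes (10 µg) pre-equilibrated 30 min with modulator, CP55,940 (100 nM; some also at 1 µM), 30 µM GDP and 0.5% BSA, then 0.1 nM [35S]GTPγS for 60 min at 30 °C.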

Cannabinoid receptor 1 [17] = target: T2, Cannabinoid receptor 1; experiment: Displacement of [3H]CP55,940 from human CB1 receptor

Emax (Cannabinoid receptor 2 [1])	SMILES	IC50 (Cannabinoid receptor 2 [2])	inhibition (INH) (Cannabinoid receptor 1 [3])	inhibition (Cannabinoid receptor 2 [4])	other results
< 10%	O=C(Nc1ccc(Cl)cc1)Nc1ccc(-c2cccc(F)c2)s1	> 10 µM	Active	< 50%	
< 10%	O=C(Nc1ccc(Cl)cc1)Nc1ccc(-c2cccc(Cl)c2)s1	> 10 µM	Active	< 50%	
< 10%	O=C(Nc1ccc(Cl)cc1)Nc1ccc(-c2ccc(F)cc2)s1	> 10 µM	Active	< 50%	
< 10%	O=C(Nc1ccc(Cl)cc1)Nc1ccc(-c2ccc(Cl)c(Cl)c2)s1	> 10 µM	Active	< 50%	
< 10%	CS(=O)(=O)c1cccc(-c2ccc(NC(=O)Nc3ccc(Cl)cc3)s2)c1	> 10 µM	Active	< 50%	
< 10%	O=C(Nc1ccc(Cl)cc1)N[C@H]1C[C@@H]1c1ccccc1 (relative stereo)	> 10 µM	Active	< 50%	Emax (Cannabinoid receptor 1 [8]): < 30%
< 10%	O=C(Nc1ccc(Cl)cc1)Nc1ccc(-c2ccc(Cl)cc2)s1	> 10 µM	Active	< 50%	
< 10%	COc1ccccc1-c1ccc(NC(=O)Nc2ccc(Cl)cc2)s1	> 10 µM	Active	< 50%	
< 10%	O=C(Nc1ccc(Cl)cc1)N[C@H]1C[C@H]1c1ccccc1 (relative stereo)	> 10 µM	Active	< 50%	Emax (Cannabinoid receptor 1 [8]): < 30%
	O=C(Nc1ccc(Cl)cc1)Nc1cccc(-c2ccc(F)cc2)c1				half-life ([10]; liver microsomes): > 300 min
< 10%	O=C(Nc1ccc(Cl)cc1)Nc1ncc(-c2ccccc2)s1	> 10 µM	Active	< 50%	
< 10%	CC(=O)c1cccc(-c2ccc(NC(=O)Nc3ccc(Cl)cc3)s2)c1	> 10 µM	Active	< 50%	
< 10%	Cc1cccc(-c2ccc(NC(=O)Nc3ccc(Cl)cc3)s2)c1	> 10 µM	Active	< 50%	
	O=C(Nc1ccc(Cl)cc1)Nc1cccc(-c2cccc(N3CCCC3)n2)c1	> 10 µM	Active	< 50%	solubility kinetic at 2 h, 400 µM [11]: < 0.5 µM; half-life [12]: 13.4 min; IC50 (Cannabinoid receptor 1 [9]): 0.288 µM; Emax (Cannabinoid receptor 1 [8]): < 30%; pIC50 (Cannabinoid receptor 1 [5]): 6.91; Papp [13]: 2.6 ×10⁻⁶ cm/s; microsomal CLint at […] [14]: 114 µL/min/mg; t1/2 ([10]; microsomes): 13 min; Papp [15]: 2.2 ×10⁻⁶ cm/s; IC50 (Cannabinoid receptor 1 [16]): 0.115 µM
< 10%	O=C(Nc1ccc(Cl)cc1)Nc1csc(-c2ccccc2)c1	> 10 µM	Active	< 50%	
	O=C(Nc1ccc(Cl)cc1)Nc1cccc(-c2ccc[nH]2)c1				Kd (Cannabinoid receptor 1 [17]): 0.0014 µM
< 10%	COc1ccc(-c2cccc(N3CCCC3)n2)cc1NC(=O)Nc1ccc(Cl)cc1	> 10 µM	Active	< 50%	
< 10%	O=C(Nc1ccc(Cl)cc1)Nc1ccc(-c2cccnc2)s1	> 10 µM	Active	< 50%	

SMILES	Emax (Cannabinoid receptor 2 [1])	IC50 (Cannabinoid receptor 2 [2])	inhibition (INH) (Cannabinoid receptor 1 [3])	inhibition (Cannabinoid receptor 2 [4])	other results
O=C(Nc1ccc(Cl)cc1)Nc1ccc(-c2ccccc2Cl)s1	< 10%	> 10 µM	Active	< 50%	
CN(C)c1cccc(-c2ccc(NC(=O)Nc3ccc(Cl)cc3)s2)c1	< 10%	> 10 µM	Active	< 50%	IC50 (Cannabinoid receptor 1 [5]): 2.57 µM
O=C(Nc1ccc(Cl)cc1)Nc1cccc(-c2ccccc2)n1	< 10%	> 10 µM	Active	< 50%	IC50 (Cannabinoid receptor 1 [6]): 3.53 µM; IC50 (Cannabinoid receptor 1 [7]): > 10 µM
COc1ccc(-c2ccc(NC(=O)Nc3ccc(Cl)cc3)s2)cc1	< 10%	> 10 µM	Active	< 50%	
O=C(Nc1ccc(Cl)cc1)Nc1ccnc(-c2ccccc2)c1	< 10%	> 10 µM	Active	< 50%	IC50 (Cannabinoid receptor 1 [6]): 0.233 µM; IC50 (Cannabinoid receptor 1 [7]): 2.77 µM
O=C(Nc1ccc(Cl)cc1)Nc1ccc(-c2cc(Cl)cc(Cl)c2)s1	< 10%	> 10 µM	Active	< 50%	
O=C(Nc1ccc(Cl)cc1)Nc1cncc(-c2ccccc2)c1	< 10%	> 10 µM	Active	< 50%	IC50 (Cannabinoid receptor 1 [6]): 0.292 µM; IC50 (Cannabinoid receptor 1 [7]): > 10 µM
O=C(Nc1ccc(Cl)cc1)Nc1cc(-c2ccccc2)cs1	< 10%	> 10 µM	Active	< 50%	IC50 (Cannabinoid receptor 1 [9]): 0.776 µM
O=C(Nc1ccc(Cl)cc1)N[C@@H]1CCCN(c2ccccc2)C1	< 10%	> 10 µM	Active	< 50%	IC50 (Cannabinoid receptor 1 [6]): 3.88 µM; IC50 (Cannabinoid receptor 1 [7]): > 10 µM
O=C(Nc1ccc(Cl)cc1)Nc1cc(-c2ccccc2)ccn1	< 10%	> 10 µM	Active	< 50%	IC50 (Cannabinoid receptor 1 [6]): 0.156 µM; IC50 (Cannabinoid receptor 1 [9]): > 10 µM; IC50 (Cannabinoid receptor 1 [7]): > 10 µM
O=C(Nc1ccc(Cl)cc1)Nc1ccc(-c2ccc(F)cc2F)s1	< 10%	> 10 µM	Active	< 50%	
O=C(Nc1ccc(Cl)cc1)Nc1ccc(-c2ccncc2)s1	< 10%	> 10 µM	Active	< 50%	IC50 (Cannabinoid receptor 1 [7]): 0.263 µM
COc1cccc(-c2ccc(NC(=O)Nc3ccc(Cl)cc3)s2)c1	< 10%	> 10 µM	Active	< 50%	
COC(=O)c1cccc(-c2ccc(NC(=O)Nc3ccc(Cl)cc3)s2)c1	< 10%	> 10 µM	Active	< 50%	IC50 (Cannabinoid receptor 1 [7]): 2.35 µM
